The assay relates to HepG2. The assay is described as follows: Cytotoxicity against human HepG2 cells incubated for 96 hrs by MTT assay. Type of assay: functional. Summed up:
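Cells grown in DMEM with 10% FBS and 1% antibiotic at 37 °C, 5% CO2. Trypsinised, seeded at 3 × 10^4 cells per mL, treated over an eight-point titration for 96 h. MTT (0.5 mg mL−1) added for 4 h at 37 °C, formazan dissolved in DMSO, absorbance read at 570 nm. GI50 is the concentration halving the MTT signal versus untreated control. Ellipticine served as reference; n ≥ 3 repeats.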
(Tetrazolium dyes change colour on reduction, which living cells bring about.)

As for `COc1cc([C@H]2Oc3cc([C@H]4Oc5cc(OC(C)=O)cc(OC(C)=O)c5C(=O)[C@@H]4OC(=O)CCCCCCCCCCNC(=O)[C@]45CC[C@@H](C)[C@H](C)[C@H]4C4=CC[C@@H]6[C@@]7(C)C[C@@H](OC(C)=O)[C@H](OC(C)=O)[C@@](C)(COC(C)=O)[C@@H]7[C@H](O)C[C@@]6(C)[C@]4(C)CC5)ccc3O[C@@H]2COC(C)=O)ccc1OC(C)=O`, the GI50 – broadly, the concentration that inhibits growth by half – was 199 µM.
Then `COc1cc([C@H]2Oc3cc([C@H]4Oc5cc(OC(=O)[C@]67CC[C@@H](C)[C@H](C)[C@H]6C6=CC[C@@H]8[C@@]9(C)C[C@@H](OC(C)=O)[C@H](OC(C)=O)[C@@](C)(COC(C)=O)[C@@H]9[C@H](O)C[C@@]8(C)[C@]6(C)CC7)cc(O)c5C(=O)[C@@H]4O)ccc3O[C@@H]2CO)ccc1O`, with above 500 µM; and `COc1cc([C@H]2Oc3cc(-c4oc5cc(OC(C)=O)cc(OC(C)=O)c5c(=O)c4OC(=O)[C@]45CC[C@@H](C)[C@H](C)[C@H]4C4=CC[C@@H]6[C@@]7(C)C[C@@H](OC(C)=O)[C@H](OC(C)=O)[C@@](C)(COC(C)=O)[C@@H]7[C@H](O)C[C@@]6(C)[C@]4(C)CC5)ccc3O[C@@H]2COC(C)=O)ccc1OC(C)=O`, with 471 µM; and `COc1cc([C@H]2Oc3cc([C@H]4Oc5cc(O)cc(O)c5C(=O)[C@@H]4OC(=O)CCCCCCCCCCNC(=O)[C@]45CC[C@@H](C)[C@H](C)[C@H]4C4=CC[C@@H]6[C@@]7(C)C[C@@H](OC(C)=O)[C@H](OC(C)=O)[C@@](C)(COC(C)=O)[C@@H]7[C@H](O)C[C@@]6(C)[C@]4(C)CC5)ccc3O[C@@H]2CO)ccc1O`, with 383 µM.
Regarding `CC(=O)OC[C@@]1(C)C2=CC[C@]3(C)C(CC=C4[C@@H]5[C@@H](C)[C@H](C)CC[C@]5(C(=O)O)CC[C@]43C)[C@@]2(C)C[C@@H](OC(C)=O)[C@@H]1OC(C)=O` (stereo partly specified), the 50% growth inhibitory concentration (GI50) stood at 38.5 µM.
For `Cc1c2ccncc2c(C)c2c1[nH]c1ccccc12` [ELLIPTECINE], the GI50 was determined as 0.42 µM.
To `COc1cc([C@H]2Oc3cc(-c4oc5cc(O)cc(O)c5c(=O)c4OC(=O)[C@]45CC[C@@H](C)[C@H](C)[C@H]4C4=CC[C@@H]6[C@@]7(C)C[C@@H](OC(C)=O)[C@H](OC(C)=O)[C@@](C)(COC(C)=O)[C@@H]7[C@H](O)C[C@@]6(C)[C@]4(C)CC5)ccc3O[C@@H]2CO)ccc1O` belongs 217 µM.
`COc1cc([C@H]2Oc3cc(-c4cc(=O)c5c(O)cc(OC(=O)[C@]67CC[C@@H](C)[C@H](C)[C@H]6C6=CC[C@@H]8[C@@]9(C)C[C@@H](OC(C)=O)[C@H](OC(C)=O)[C@@](C)(COC(C)=O)[C@@H]9[C@H](O)C[C@@]8(C)[C@]6(C)CC7)cc5o4)ccc3O[C@@H]2CO)ccc1O` showed a GI50 above 500 µM.
`COc1cc([C@H]2Oc3cc([C@H]4Oc5cc(O)cc(O)c5C(=O)[C@@H]4OC(=O)CCNC(=O)[C@]45CC[C@@H](C)[C@H](C)[C@H]4C4=CC[C@@H]6[C@@]7(C)C[C@@H](OC(C)=O)[C@H](OC(C)=O)[C@@](C)(COC(C)=O)[C@@H]7[C@H](O)C[C@@]6(C)[C@]4(C)CC5)ccc3O[C@@H]2CO)ccc1O` came in with a GI50 of 141 µM.
`COc1cc([C@H]2Oc3cc([C@H]4Oc5cc(OC(C)=O)cc(OC(C)=O)c5C(=O)[C@@H]4OC(=O)CCNC(=O)[C@]45CC[C@@H](C)[C@H](C)[C@H]4C4=CC[C@@H]6[C@@]7(C)C[C@@H](OC(C)=O)[C@H](OC(C)=O)[C@@](C)(COC(C)=O)C7=CC[C@@]6(C)[C@]4(C)CC5)ccc3O[C@@H]2COC(C)=O)ccc1OC(C)=O` returned a concentration for 50% growth inhibition (GI50) of 352 µM.
To `COc1cc([C@H]2Oc3cc([C@H]4Oc5cc(OC(C)=O)cc(OC(C)=O)c5C(=O)[C@@H]4OC(=O)CCNC(=O)[C@]45CC[C@@H](C)[C@H](C)[C@H]4C4=CC[C@@H]6[C@@]7(C)C[C@@H](OC(C)=O)[C@H](OC(C)=O)[C@@](C)(COC(C)=O)[C@@H]7[C@H](O)C[C@@]6(C)[C@]4(C)CC5)ccc3O[C@@H]2COC(C)=O)ccc1OC(C)=O` belongs 360 µM.

The values above are taken from ChEMBL document CHEMBL6083196, “Synthesis and cytotoxic activity of madecassic acid-silybin conjugate compounds in liver cancer cells” (2024).
